SMILES strings stand for the structures.

In data set [1] the test system is Caco-2. In words: Ratio of permeability from basolateral to apical side over apical to basolateral side of human Caco-2 cell membrane at 10 uM. Format: ADME, cell-based. The note with it: caco-2, 10 µM. An outline of the steps: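 Caco-2 monolayers seeded at 1x10^5 cells/cm2, grown 21-25 days, TEER >600 Ohm/cm2. Compound at 10 µM in HBSS pH 7.4 added to apical or basal donor side; 2 h at 37°C with shaking. Both sides sampled, quantified by LC/MS/MS.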
A general note: Caco-2 cells form a polarised layer with tight junctions and transporters.

For data set [2], the system named is MRP2. The experiment in a line: Permeability across dog MDCK cells expressing MRP2. Format: ADME, cell-based, Canis lupus familiaris. Conditions: read-out: permeability.
Data set [3] deals with Caco-2. The experiment in a line: Ratio of permeability from basolateral to apical side over apical to basolateral side of human Caco-2 cell membrane at 10 uM in presence of MRP2 inhibitor MK571. Conditions: caco-2, 10 µM.

As for `NC(=O)Nc1cn(-c2ccc(-c3ccc(O)cc3)c(F)c2)nc1C(N)=O`, the Ratio in data set [1] is listed as 1.35. In addition, the Papp in data set [2] was 3 ×10⁻⁶ cm/s.

Consider `Cc1cc(O)ccc1-c1ccc(-n2cc(NC(N)=O)c(C(N)=O)n2)cc1C`, for which the Ratio is 26.02 in data set [1] and 2.53 in data set [3]. For the same compound, the Papp in data set [2] amounted to 3 ×10⁻⁶ cm/s.

The values above are taken from ChEMBL document CHEMBL1145516, “Structure-activity relationships for interaction with multidrug resistance protein 2 (ABCC2/MRP2): the role of torsion angle for a series of biphenyl-substituted heterocycles” (Drug Metab Dispos, 2007).
